Drawing on ChEMBL document CHEMBL2406978, “A novel one-pot synthesis and preliminary biological activity evaluation of cis-restricted polyhydroxy stilbenes incorporating protocatechuic acid and cinnamic acid fragments” (2013), this text covers inhibition and Activity for nine molecules.

The target in assay [1] is T1, Tyrosinase (Agaricus bisporus) (UniProt O42713).
T1 sequence (whole entry): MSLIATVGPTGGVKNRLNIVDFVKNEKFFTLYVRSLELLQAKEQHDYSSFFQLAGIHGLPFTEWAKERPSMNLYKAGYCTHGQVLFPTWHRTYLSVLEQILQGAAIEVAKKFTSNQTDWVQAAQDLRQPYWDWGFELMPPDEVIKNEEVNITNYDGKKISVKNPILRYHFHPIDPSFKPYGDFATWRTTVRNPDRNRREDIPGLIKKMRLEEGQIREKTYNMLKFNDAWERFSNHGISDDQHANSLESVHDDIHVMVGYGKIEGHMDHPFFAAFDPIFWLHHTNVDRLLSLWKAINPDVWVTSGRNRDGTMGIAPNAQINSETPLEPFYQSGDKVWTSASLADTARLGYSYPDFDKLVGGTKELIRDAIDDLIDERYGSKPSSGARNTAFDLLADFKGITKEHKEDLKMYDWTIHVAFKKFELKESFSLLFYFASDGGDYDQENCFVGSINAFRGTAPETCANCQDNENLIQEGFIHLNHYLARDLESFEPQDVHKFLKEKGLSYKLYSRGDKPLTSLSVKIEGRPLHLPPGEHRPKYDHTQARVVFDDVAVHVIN
Description: Inhibition of mushroom tyrosinase using L-tyrosine as substrate at 23 uM after 30 mins by spectrophotometric analysis. The method in brief: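 Modified dopachrome method with L-tyrosine substrate, in 3 mL total: 1.0 mL 0.1 M phosphate buffer pH 6.8, 1.0 mL 1.5 mM tyrosine, 0.35 mL 0.2 mM inhibitor stock in DMSO, 0.35 mL water, and 0.30 mL mushroom tyrosinase at 192 U/mL. Reference used DMSO in place of inhibitor. Incubated 37 °C for 30 min, read at 475 nm; activity % = B/A × 100 (sample/reference absorbance).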

In assay [2] the test system is Radical scavenging activity. As to the kind of experiment: Antioxidant activity assessed as DPPH free radical scavenging activity at 3.3 uM measured every 10 mins. The class given is functional. In outline: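 Compound in methanol (0.5 mL) was added to 0.5 mL of 100 µM DPPH• stock solution, with a final compound level of 3.3 µM and DPPH•/substrate molar ratio 15 (radical in excess). Absorbance at 518 nm was read every 10 min until equilibrium. Methanol served as blank and caffeic acid as reference.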
(Loss of DPPH colour is used to gauge radical scavenging.)

The subject of assay [3] is Fusarium graminearum. As to the kind of experiment: […] activity against Fusarium graminearum ATCC 24373 at 50 ug/ml after 24 hrs by agar well diffusion method relative to control. The class given is functional. The settings on record: ATCC 24373, 24 h. For orientation: A growth-free zone around the sample is the usual read-out of agar diffusion tests.
The next assay deals with Aspergillus flavus. Description: […] activity against Aspergillus flavus IMI 052104 at 50 ug/ml after 24 hrs by agar well diffusion method relative to control. It counts as functional. The conditions noted are these: IMI 052104, 24 h.
Another assay deals with Aspergillus niger. As to the kind of experiment: […] activity against Aspergillus niger A3 at 50 ug/ml after 24 hrs by agar well diffusion method relative to control. It counts as functional. The conditions noted are these: A3, 24 h.
The test system of the next assay is Pseudomonas aeruginosa. Description: Antibacterial activity against Pseudomonas aeruginosa ATCC 10145 at 50 ug/ml after 24 hrs by agar well diffusion method. It counts as functional, organism-based.
The next assay has as its system Candida albicans. Description: […] activity against Candida albicans ATCC 10231 at 50 ug/ml after 24 hrs by agar well diffusion method relative to nystatine. The class given is functional. The conditions noted are these: ATCC 10231, 24 h.
Assay [4] concerns Bacillus spizizenii. Description: Antibacterial activity against Bacillus subtilis ATCC 6633 at 50 ug/ml after 24 hrs by agar well diffusion method. The class given is functional.
For the next assay, the system named is Staphylococcus aureus. As to the kind of experiment: Antibacterial activity against Staphylococcus aureus ATCC 25923 at 50 ug/ml after 24 hrs by agar well diffusion method. It counts as functional, organism-based.
The test system of the next assay is Escherichia coli. Description: Antibacterial activity against Escherichia coli ATCC 25922 at 50 ug/ml after 24 hrs by agar well diffusion method. The class given is functional, organism-based.
The test system of assay [5] is Bacillus spizizenii. As to the kind of experiment: Antibacterial activity against Bacillus subtilis ATCC 6633 at 50 ug/ml after 24 hrs by agar well diffusion method relative to amikacin. The class given is functional. The settings on record: ATCC 6633, 24 h. In outline: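 Agar well diffusion on dried overlays of each test strain. Wells of 7 mm received 100 µL of sample at 0.5 mg/mL in DMSO, with DMSO wells as negative control. Positive controls were an amikacin 30 µg disc for bacteria and 100 µL nystatin 10000 IU/mL for C. albicans. Plates were held 60 min at 4 °C for diffusion, then incubated 24 h at 30 or 37 °C. Inhibition zones were measured in mm, in triplicate, and growth inhibition was expressed relative to the positive control.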

The test system of assay [6] is Fusarium graminearum. As to the kind of experiment: […] activity against Fusarium graminearum ATCC 24373 at 0.17 umol/ml after 24 hrs by agar well diffusion method relative to control. It counts as functional, organism-based.

The source made the active and inactive calls. The rule behind the calls is not given here.

One may read the inhibition as how much of the control response was suppressed. With `Oc1ccc(O)cc1`, the inhibition result in [1] is “Active”.

On to `O=C(O)c1ccc(O)c(O)c1` [PROTOCATECHUIC ACID], for which the outcome in assay [2] was Active. Also, the inhibition at 50 µg/mL was determined as 76% with Fusarium graminearum [3], 9% with Aspergillus flavus and 40% in the assay on Aspergillus niger. Besides, the inhibition result in [1] is “Active”.

As to `O=C(O)/C(=C/c1ccc(O)cc1)c1cc(O)c(O)cc1C(=O)O`, the outcome in [2] was Active. Also, the inhibition at 50 µg/mL was 72% with Fusarium graminearum [3], 34% in the assay with Candida albicans, 42% in the assay on Aspergillus flavus and 38% in the assay with Aspergillus niger. In addition, the inhibition entry in the assay on Pseudomonas aeruginosa, with Bacillus spizizenii [4], with Staphylococcus aureus and in the assay on Escherichia coli was “inactive” in each case. In addition, the inhibition entry in assay [1] was “Active”.

Regarding `O=C(O)/C=C/c1ccc(O)c(O)c1` [CAFFEIC ACID], in assay [2], the outcome was Active. Besides, the values for the inhibition at 50 µg/mL in the assay on Fusarium graminearum [3], with Aspergillus flavus and with Aspergillus niger were 63%, 16% and 35%, respectively. Also, in [1], the inhibition result is “Active”.

In the case of `COc1cc(C(=O)O)c(/C(=C\c2cc(C(C)(C)C)c(O)c(C(C)(C)C)c2)C(=O)O)cc1OC`, the Activity in assay [2] came out at 18%. Further, the inhibition at 50 µg/mL with Fusarium graminearum [3] turned out to be 70%; in the assay on Candida albicans, 48%; in the assay on Aspergillus flavus it was 48%; in the assay with Aspergillus niger it was 44%; with Bacillus spizizenii [5], 44%. Moreover, in assay [1], the inhibition result was “Active”.

Take `O=C(O)/C(=C/c1ccc(O)c(O)c1)c1cc(O)c(O)cc1C(=O)O`: in [2], the outcome was Active. For the same molecule, the inhibition at 50 µg/mL in the assay with Fusarium graminearum [3] stood at 72%; in the assay with Candida albicans, 45%; with Aspergillus flavus, 42%; with Aspergillus niger, 37%. Also, the inhibition entry with Pseudomonas aeruginosa, in the assay on Bacillus spizizenii [4], in the assay with Staphylococcus aureus and in the assay on Escherichia coli was “inactive” each time. Also, the inhibition entry in assay [1] was “Active”.

Regarding `O=C(O)/C(=C/c1ccccc1)c1cc(O)c(O)cc1C(=O)O`, the inhibition entry (in the assay on Fusarium graminearum [6]; in assay [1]) was “Active” in each case. The outcome in assay [2] was Active. For the same molecule, the inhibition at 50 µg/mL was determined as 89% with Fusarium graminearum [3], 40% in the assay on Candida albicans, 43% in the assay with Aspergillus flavus and 34% in the assay with Aspergillus niger. In addition, the inhibition entry with Pseudomonas aeruginosa, in the assay with Bacillus spizizenii [4], in the assay on Staphylococcus aureus and in the assay with Escherichia coli was “inactive” each time.

On to `CC(C)(C)c1cc(/C=C(/C(=O)O)c2cc(O)c(O)cc2C(=O)O)cc(C(C)(C)C)c1O`, for which the result in [2] was Active. Further, the inhibition at 50 µg/mL amounted to 76% in the assay with Fusarium graminearum [3], 40% with Candida albicans, 52% in the assay with Aspergillus flavus and 44% with Aspergillus niger. Besides, the inhibition result with Pseudomonas aeruginosa, in the assay with Bacillus spizizenii [4], in the assay with Staphylococcus aureus and with Escherichia coli was “inactive” throughout. Moreover, in assay [1], the inhibition result was “Active”.

In the case of `O=C(O)/C(=C/c1cc(O)c(O)c(O)c1)c1cc(O)c(O)cc1C(=O)O`, in assay [2], the result was Active. For the same molecule, the inhibition at 50 µg/mL in the assay with Fusarium graminearum [3] came out at 71%; with Candida albicans it was 40%; with Aspergillus flavus, 42%; with Aspergillus niger, 37%. Besides, the inhibition result in the assay on Pseudomonas aeruginosa, in the assay on Bacillus spizizenii [4], in the assay with Staphylococcus aureus and with Escherichia coli was “inactive” each time. In assay [1], the inhibition result was “Active”.
